≈ marks a conversion by molar mass, not a printed value. Calls of active or inactive are those of the source. No cut-off for these calls is given here.
How the values were obtained:
Assay type in all cases: functional
[1] = Antifungal activity against Candida viswanathii NBRC10321 at 400 ug/ml after 24 hrs by twofold serial dilution method
How it was run: (§1)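 Compounds were first screened at a single concentration of 400 against each fungus. MIC values were then determined only for selected compounds.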

Saccharomyces cerevisiae = assay: Antifungal activity against Saccharomyces cerevisiae X2180-1A after 24 hrs by twofold serial dilution method; how it was run: as §1
Aspergillus oryzae = assay: Antifungal activity against Aspergillus oryzae 1-Murasaki-1 after 24 hrs by twofold serial dilution method; details: 1-Murasaki-1, 24 h; how it was run: as §1

Structure (SMILES) | Activity [1] | MIC (Saccharomyces cerevisiae) [µg/mL] | MIC (Aspergillus oryzae) [µg/mL]
CCCCCCCCNC(=O)[C@@H]1CC(=O)N[C@H](CO)C(=O)N[C@H](Cc2ccc(O)cc2)C(=O)N[C@H](CC(N)=O)C(=O)NCC(=O)N[C@@H](CC(N)=O)C(=O)N[C@@H](CO)C(=O)N[C@@H](CC(N)=O)C(=O)N1 | inactive |  | 
C[C@@H]1[C@H](O)[C@@H](C)/C=C/C=C/C=C/C=C/C=C/C=C/C=C/[C@H](O[C@@H]2O[C@H](C)[C@@H](O)[C@H](N)[C@@H]2O)C[C@@H]2O[C@](O)(C[C@@H](O)C[C@@H](O)[C@H](O)CC[C@@H](O)C[C@@H](O)CC(=O)O[C@H]1C)C[C@H](O)[C@H]2C(=O)O [AMPHOTERICIN B] |  | 1 (≈ 1.08 µM) | 
CCCCCCCCCCCCNC(=O)[C@@H]1CC(=O)N[C@H](CO)C(=O)N[C@H](Cc2ccc(O)cc2)C(=O)N[C@H](CC(N)=O)C(=O)NCC(=O)N[C@H](CC(N)=O)C(=O)N[C@@H](CO)C(=O)N[C@H](CC(N)=O)C(=O)N1 | inactive |  | 
CCCCCCCCCCCCCCCCNC(=O)[C@H]1CC(=O)N[C@H](CO)C(=O)N[C@H](Cc2ccc(O)cc2)C(=O)N[C@H](CC(N)=O)C(=O)NCC(=O)N[C@@H](CC(N)=O)C(=O)N[C@@H](CO)C(=O)N[C@@H](CC(N)=O)C(=O)N1 | inactive |  | 
CCCCCCCCCCCCNC(=O)[C@H]1CC(=O)N[C@H](CO)C(=O)N[C@H](Cc2ccc(O)cc2)C(=O)N[C@H](CC(N)=O)C(=O)NCC(=O)N[C@H](CC(N)=O)C(=O)N[C@@H](CO)C(=O)N[C@H](CC(N)=O)C(=O)N1 | inactive | 400 (≈ 392 µM) | 200 (≈ 196 µM)
CCCCCCCCCCCCNC(=O)[C@@H]1CC(=O)N[C@H](CO)C(=O)N[C@H](Cc2ccc(O)cc2)C(=O)N[C@H](CC(N)=O)C(=O)NCC(=O)N[C@@H](CC(N)=O)C(=O)N[C@H](CO)C(=O)N[C@@H](CC(N)=O)C(=O)N1 | inactive |  | 
CCCCCCCCCCCCNC(=O)[C@@H]1CC(=O)N[C@H](CO)C(=O)N[C@H](Cc2ccc(O)cc2)C(=O)N[C@H](CC(N)=O)C(=O)NCC(=O)N[C@@H](CC(N)=O)C(=O)N[C@@H](CO)C(=O)N[C@H](CC(N)=O)C(=O)N1 | inactive |  | 
CCCCCCCCNC(=O)[C@H]1CC(=O)N[C@H](CO)C(=O)N[C@H](Cc2ccc(O)cc2)C(=O)N[C@H](CC(N)=O)C(=O)NCC(=O)N[C@@H](CC(N)=O)C(=O)N[C@@H](CO)C(=O)N[C@@H](CC(N)=O)C(=O)N1 | inactive |  | 
CCCCCCCCCCCCNC(=O)[C@H](CC(=O)N[C@H](CO)C(=O)N[C@H](Cc1ccc(O)cc1)C(=O)N[C@H](CC(N)=O)C(=O)NCC(=O)O)NC(=O)[C@H](CC(N)=O)NC(=O)[C@H](CO)NC(=O)[C@@H](N)CC(N)=O | inactive |  | 
CCCCCCCCCCCCNC(=O)[C@H]1CC(=O)N[C@H](CO)C(=O)N[C@H](Cc2ccc(O)cc2)C(=O)N[C@H](CC(N)=O)C(=O)NCC(=O)N[C@@H](CC(N)=O)C(=O)N[C@H](CO)C(=O)N[C@H](CC(N)=O)C(=O)N1 | inactive | 400 (≈ 392 µM) | 200 (≈ 196 µM)
CCCCCCCCCCCCNC(=O)[C@H]1CC(=O)N[C@H](CO)C(=O)N[C@H](Cc2ccc(O)cc2)C(=O)N[C@H](CC(N)=O)C(=O)NCC(=O)N[C@@H](CC(N)=O)C(=O)N[C@@H](CO)C(=O)N[C@H](CC(N)=O)C(=O)N1 | inactive | > 400 | 200 (≈ 196 µM)
CCCCCCCCCCCCNC(=O)[C@H](CC(=O)N[C@H](CO)C(=O)N[C@H](Cc1ccc(O)cc1)C(=O)O)NC(=O)[C@H](CC(N)=O)NC(=O)[C@H](CO)NC(=O)[C@H](CC(N)=O)NC(=O)CNC(=O)[C@H](N)CC(N)=O | inactive |  | 
CCCCCCCCCCCCNC(=O)[C@H]1CC(=O)N[C@H](CO)C(=O)N[C@H](Cc2ccc(O)cc2)C(=O)N[C@H](CC(N)=O)C(=O)NCC(=O)N[C@H](CC(N)=O)C(=O)N[C@@H](CO)C(=O)N[C@@H](CC(N)=O)C(=O)N1 | inactive |  | 
CCCCCCCCCCCCNC(=O)[C@H](CC(=O)N[C@H](CO)C(=O)N[C@H](Cc1ccc(O)cc1)C(=O)N[C@H](CC(N)=O)C(=O)NCC(=O)N[C@@H](CC(N)=O)C(=O)N[C@@H](CO)C(=O)O)NC(=O)[C@@H](N)CC(N)=O | inactive |  | 
CCCCCCCCCCCCCCCCNC(=O)[C@@H]1CC(=O)N[C@H](CO)C(=O)N[C@H](Cc2ccc(O)cc2)C(=O)N[C@H](CC(N)=O)C(=O)NCC(=O)N[C@@H](CC(N)=O)C(=O)N[C@@H](CO)C(=O)N[C@@H](CC(N)=O)C(=O)N1 | inactive |  | 
CCCCCCCCCCCCNC(=O)[C@@H]1CC(=O)N[C@H](CO)C(=O)N[C@H](Cc2ccc(O)cc2)C(=O)N[C@H](CC(N)=O)C(=O)NCC(=O)N[C@H](CC(N)=O)C(=O)N[C@@H](CO)C(=O)N[C@@H](CC(N)=O)C(=O)N1 | inactive |  | 
CCCCCCCCCCCCNC(=O)[C@H](CC(=O)N[C@H](CO)C(=O)N[C@H](Cc1ccc(O)cc1)C(=O)N[C@H](CC(N)=O)C(=O)NCC(=O)N[C@@H](CC(N)=O)C(=O)O)NC(=O)[C@H](CC(N)=O)NC(=O)[C@@H](N)CO | inactive |  | 
CCCCCCCCCCCCNC(=O)[C@@H]1CC(=O)N[C@H](CO)C(=O)N[C@H](Cc2ccc(O)cc2)C(=O)N[C@H](CC(N)=O)C(=O)NCC(=O)N[C@H](CC(N)=O)C(=O)N[C@H](CO)C(=O)N[C@@H](CC(N)=O)C(=O)N1 | inactive |  | 
CCCCCCCCCCCCNC(=O)[C@H]1CC(=O)N[C@H](CO)C(=O)N[C@H](Cc2ccc(O)cc2)C(=O)N[C@H](CC(N)=O)C(=O)NCC(=O)N[C@@H](CC(N)=O)C(=O)N[C@H](CO)C(=O)N[C@@H](CC(N)=O)C(=O)N1 | inactive |  | 
CCCCCCCCCCCCNC(=O)[C@H](CC(=O)N[C@H](CO)C(=O)N[C@H](Cc1ccc(O)cc1)C(=O)N[C@H](CC(N)=O)C(=O)O)NC(=O)[C@H](CC(N)=O)NC(=O)[C@H](CO)NC(=O)[C@H](CC(N)=O)NC(=O)CN | inactive |  | 
CCCCCCCCCCCCNC(=O)[C@H]1CC(=O)N[C@H](CO)C(=O)N[C@H](Cc2ccc(O)cc2)C(=O)N[C@H](CC(N)=O)C(=O)NCC(=O)N[C@H](CC(N)=O)C(=O)N[C@H](CO)C(=O)N[C@H](CC(N)=O)C(=O)N1 | inactive | 100 (≈ 98.1 µM) | 200 (≈ 196 µM)
CCCCCCCCCCCCNC(=O)[C@H]1CC(=O)N[C@H](CO)C(=O)N[C@H](Cc2ccc(O)cc2)C(=O)N[C@H](CC(N)=O)C(=O)NCC(=O)N[C@@H](CC(N)=O)C(=O)N[C@@H](CO)C(=O)N[C@@H](CC(N)=O)C(=O)N1 | inactive | 50 (≈ 49.1 µM) | 50 (≈ 49.1 µM)
CCCCCCCCCCCCNC(=O)[C@@H]1CC(=O)N[C@H](CO)C(=O)N[C@H](Cc2ccc(O)cc2)C(=O)N[C@H](CC(N)=O)C(=O)NCC(=O)N[C@H](CC(N)=O)C(=O)N[C@H](CO)C(=O)N[C@H](CC(N)=O)C(=O)N1 | inactive | > 400 | 200 (≈ 196 µM)
CCCCCCCCCCCCNC(=O)[C@@H]1CC(=O)N[C@H](CO)C(=O)N[C@H](Cc2ccc(O)cc2)C(=O)N[C@H](CC(N)=O)C(=O)NCC(=O)N[C@@H](CC(N)=O)C(=O)N[C@H](CO)C(=O)N[C@H](CC(N)=O)C(=O)N1 | inactive |  | 
CCCCCCCCCCCCNC(=O)[C@H](CC(=O)N[C@H](CO)C(=O)O)NC(=O)[C@H](CC(N)=O)NC(=O)[C@H](CO)NC(=O)[C@H](CC(N)=O)NC(=O)CNC(=O)[C@@H](CC(N)=O)NC(=O)[C@H](N)Cc1ccc(O)cc1 | inactive |  | 
CCCCCCCCCCCCNC(=O)[C@@H]1CC(=O)N[C@H](CO)C(=O)N[C@H](Cc2ccc(O)cc2)C(=O)N[C@H](CC(N)=O)C(=O)NCC(=O)N[C@@H](CC(N)=O)C(=O)N[C@@H](CO)C(=O)N[C@@H](CC(N)=O)C(=O)N1 | inactive | 25 (≈ 24.5 µM) | 50 (≈ 49.1 µM)
CCCCCCCCCCCCNC(=O)[C@H]1CC(=O)N[C@H](CO)C(=O)N[C@H](Cc2ccc(O)cc2)C(=O)N[C@H](CC(N)=O)C(=O)NCC(=O)N[C@H](CC(N)=O)C(=O)N[C@H](CO)C(=O)N[C@@H](CC(N)=O)C(=O)N1 | inactive | 100 (≈ 98.1 µM) | 200 (≈ 196 µM)
